# Measured values: PubChem BioAssay
# The source made the active and inactive calls.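 The calls were made as follows: active = GFP response above 150% of the DMSO control; inconclusive = fewer than 70 events counted in any yeast strain; inactive = the rest.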
# Experiment: hit retest on RPL19A-GFP reporter strain – cell-based, S. cerevisiae, flow cytometry, cherry picks, mother/daughter gates, confirmation (AID 2270)
# Settings: 3 h, measured here: mother cell gate, at 10 µM, stronger effect = lower value, 100 = same GFP as DMSO wells
row,SMILES,GFP response vs DMSO [%]
1,CSc1nc2ccc(S(=O)(=O)N3CCCC3)cc2s1,93.3
2,O=C1c2cccc3c([N+](=O)[O-])ccc(c23)C(=O)N1CCc1ccccn1,99.2
3,COc1ccc(N=Cc2nc(-c3ccccc3)oc2OC(=O)c2ccccc2)cc1,101
4,CS(=O)(=O)Nc1ccc(C2=NN(S(C)(=O)=O)C(c3ccccc3)C2)cc1 (stereo not given),98.6
5,Nc1cccc(C(=O)Nc2ccccc2Cl)c1,98.9
6,CCN(CC)c1ccc(/C=C/c2cccc[n+]2C)c(OC)c1,105
7,O=C(N/N=C/c1cccc(Oc2ccccc2)c1)c1ccncc1,95.4
8,N/C(Cc1ccc(Cl)cc1Cl)=N\OC(=O)c1ccccc1,89.4
9,CCC(=O)N/C(N)=N/c1nc2ccccc2o1,84.8
10,Cc1cccc2nc(-c3cccnc3)c(NCCC(C)C)n12,99.6
11,CCOc1ccc(C(Nc2cccnc2)c2cc(Cl)c3cccnc3c2O)cc1 (stereo not given),95.6
12,Nc1cccnc1S(=O)(=O)c1ccccc1,100
13,O=C1ON=C(c2ccccc2)/C1=C/c1ccco1,85.2
14,COc1cc(NC(=O)c2c(OC)cccc2OC)ccc1NC(=O)c1cc2ccccc2o1,96.5
15,Cc1cc(NC(=O)c2cc3ccccc3o2)ccc1NC(=O)c1ccccc1,99.8
16,Clc1cccc(Cn2ncc3ccccc32)c1,94.9
17,Cc1ccccc1NC(=O)CC1SC(=O)N(c2ccccc2)C1=O (stereo not given),91
18,CCOC(=O)c1sc(NC(=O)CN2C(=O)c3cccc4cccc(c34)C2=O)nc1C,96.9
19,COc1ccc(C(=O)Nc2cccc(C)c2)cc1,96.9
20,COc1ccc(C2CC(c3cccs3)=NN2S(=O)(=O)c2ccc(C)cc2)cc1 (stereo not given),98.6

row,SMILES,GFP response vs DMSO [%]
1,O=C1c2ccsc2SCCN1Cc1ccccc1,94.8
2,CCCOc1ccc(C(=O)NNC(=S)NC(=O)c2ccco2)cc1,110
3,CCc1c2ccccc2nn1-c1ccccc1C(=O)C(C)=O,94
4,Cc1c(Br)cc(C(=O)O)c(C)c1C,88
5,CSC1=NS(=O)(=O)c2c(C)nn(C)c2S1,85.8
6,O=S(=O)(c1ccc(Cl)cc1)c1ccccn1,95.8
7,COc1cccc(C(=O)/C=C/c2ccc(SC)cc2)c1,98.5
8,Cc1ccc(N2C(=O)CC(Sc3ncn[nH]3)C2=O)cc1C (stereo not given),101
9,O=C(NCc1ccccn1)c1cc(-c2ccc(Cl)cc2)oc1C(F)(F)F,99.8
10,O=C(CSc1cccc[n+]1[O-])c1cc2ccccc2o1,103
11,S=c1[nH]nc(NCCCN2CCOCC2)s1,95.1
12,Cc1cccc(N=c2c([N+](=O)[O-])nn(-c3ccc(Cl)cc3)n2O)c1,97.7
13,COc1ccc(CCN2C(=O)c3cccc4cccc(c34)C2=O)cc1OC,104
14,COc1ccc(C(=O)NC(=S)Nc2ccc(CN3CCOCC3)cc2)cc1,99.9
15,CCOc1ccccc1N1CCN(C(=O)c2ccccc2)CC1,98.8
16,CCOC(=O)C(=Cc1ccc(F)cc1)C(=O)OCC,100
17,O=C(O)c1ccn2c(C(=O)c3ccccc3)c(-c3ccccc3)cc2c1,95.4
18,CCc1nnc(N2C(=O)c3cccc4cccc(c34)C2=O)s1,93.3
19,CC1CCCN(CCCNC(=O)C2CCN(S(=O)(=O)N3CCC4(CC3)OCCO4)CC2)C1 (stereo not given),98.5
20,COc1ccccc1NC(=O)c1ccc(N)cc1,98.1

# Experiment: yeast TOR pathway reporter LAP4-GFP change – cell-based, cherry picks, flow cytometry, mother/daughter gates, confirmation (AID 2271);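 also: ratio of sample to DMSO plate mean so 100% equals DMSO level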
# Settings: S. cerevisiae LAP4-GFP strain, 3 h, at 10 µM, stronger effect = higher value, 100 means same as DMSO control
# How it was run: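 Test system: GFP-fusion yeast strain / Amount: 0.2 OD600 cells / Buffer or medium: SC medium / Dosing: 10 µM single dose / Incubation: compound exposure 3 h at 30 °C, end-over-end rotation / Detection: HT flow cytometry, GFP fluorescence channel / Evaluation: median GFP fluorescence as percent of plate-mean DMSO wells / Control set: DMSO-only negative wells, rapamycin 400 ng/mL positive wells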
row,SMILES,GFP response relative to DMSO
1,CSc1nc2ccc(S(=O)(=O)N3CCCC3)cc2s1,135% (inactive)
2,O=C1c2cccc3c([N+](=O)[O-])ccc(c23)C(=O)N1CCc1ccccn1,164% (active)
3,COc1ccc(N=Cc2nc(-c3ccccc3)oc2OC(=O)c2ccccc2)cc1,108% (inactive)
4,CS(=O)(=O)Nc1ccc(C2=NN(S(C)(=O)=O)C(c3ccccc3)C2)cc1 (stereo not given),133% (inactive)
5,Nc1cccc(C(=O)Nc2ccccc2Cl)c1,97.9% (inactive)
6,CCN(CC)c1ccc(/C=C/c2cccc[n+]2C)c(OC)c1,113% (inactive)
7,O=C(N/N=C/c1cccc(Oc2ccccc2)c1)c1ccncc1,107% (inactive)
8,N/C(Cc1ccc(Cl)cc1Cl)=N\OC(=O)c1ccccc1,222% (active)
9,CCC(=O)N/C(N)=N/c1nc2ccccc2o1,110% (inactive)
10,Cc1cccc2nc(-c3cccnc3)c(NCCC(C)C)n12,89% (inactive)
11,CCOc1ccc(C(Nc2cccnc2)c2cc(Cl)c3cccnc3c2O)cc1 (stereo not given),164% (active)
12,Nc1cccnc1S(=O)(=O)c1ccccc1,93.8% (inactive)
13,O=C1ON=C(c2ccccc2)/C1=C/c1ccco1,169% (active)
14,COc1cc(NC(=O)c2c(OC)cccc2OC)ccc1NC(=O)c1cc2ccccc2o1,109% (inactive)
15,Cc1cc(NC(=O)c2cc3ccccc3o2)ccc1NC(=O)c1ccccc1,95.4% (inactive)
16,Clc1cccc(Cn2ncc3ccccc32)c1,103% (inactive)
17,Cc1ccccc1NC(=O)CC1SC(=O)N(c2ccccc2)C1=O (stereo not given),131% (inactive)
18,CCOC(=O)c1sc(NC(=O)CN2C(=O)c3cccc4cccc(c34)C2=O)nc1C,87.6% (inactive)
19,COc1ccc(C(=O)Nc2cccc(C)c2)cc1,109% (inactive)
20,COc1ccc(C2CC(c3cccs3)=NN2S(=O)(=O)c2ccc(C)cc2)cc1 (stereo not given),106% (inactive)

row,SMILES,GFP response relative to DMSO
1,O=C1c2ccsc2SCCN1Cc1ccccc1,112% (inactive)
2,CCCOc1ccc(C(=O)NNC(=S)NC(=O)c2ccco2)cc1,175% (active)
3,CCc1c2ccccc2nn1-c1ccccc1C(=O)C(C)=O,102% (inactive)
4,Cc1c(Br)cc(C(=O)O)c(C)c1C,101% (inactive)
5,CSC1=NS(=O)(=O)c2c(C)nn(C)c2S1,156% (active)
6,O=S(=O)(c1ccc(Cl)cc1)c1ccccn1,94.1% (inactive)
7,COc1cccc(C(=O)/C=C/c2ccc(SC)cc2)c1,103% (inactive)
8,Cc1ccc(N2C(=O)CC(Sc3ncn[nH]3)C2=O)cc1C (stereo not given),137% (inactive)
9,O=C(NCc1ccccn1)c1cc(-c2ccc(Cl)cc2)oc1C(F)(F)F,103% (inactive)
10,O=C(CSc1cccc[n+]1[O-])c1cc2ccccc2o1,138% (inactive)
11,S=c1[nH]nc(NCCCN2CCOCC2)s1,101% (inactive)
12,Cc1cccc(N=c2c([N+](=O)[O-])nn(-c3ccc(Cl)cc3)n2O)c1,111% (inactive)
13,COc1ccc(CCN2C(=O)c3cccc4cccc(c34)C2=O)cc1OC,95.7% (inactive)
14,COc1ccc(C(=O)NC(=S)Nc2ccc(CN3CCOCC3)cc2)cc1,99.5% (inactive)
15,CCOc1ccccc1N1CCN(C(=O)c2ccccc2)CC1,101% (inactive)
16,CCOC(=O)C(=Cc1ccc(F)cc1)C(=O)OCC,107% (inactive)
17,O=C(O)c1ccn2c(C(=O)c3ccccc3)c(-c3ccccc3)cc2c1,113% (inactive)
18,CCc1nnc(N2C(=O)c3cccc4cccc(c34)C2=O)s1,94.1% (inactive)
19,CC1CCCN(CCCNC(=O)C2CCN(S(=O)(=O)N3CCC4(CC3)OCCO4)CC2)C1 (stereo not given),97.9% (inactive)
20,COc1ccccc1NC(=O)c1ccc(N)cc1,100% (inactive)
